Source: PubChem BioAssay
proCasp3 act: activators of human procaspase-3; P42574; recombinant procaspase-3 D3A, Ac-DEVD-pNA absorbance 405 nm; activation, % at 8.5 µM; 330,000 compounds, 0.11% hits;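 active means activation above the mean of all tested compounds plus 3 SD, cut at about 21% in these data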;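 further: 0% = DMSO alone and 100% = DMSO wells spiked with extra 5 µM PC-3 D3A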
Target sequence (P42574 whole entry D9A/D28A/D175A): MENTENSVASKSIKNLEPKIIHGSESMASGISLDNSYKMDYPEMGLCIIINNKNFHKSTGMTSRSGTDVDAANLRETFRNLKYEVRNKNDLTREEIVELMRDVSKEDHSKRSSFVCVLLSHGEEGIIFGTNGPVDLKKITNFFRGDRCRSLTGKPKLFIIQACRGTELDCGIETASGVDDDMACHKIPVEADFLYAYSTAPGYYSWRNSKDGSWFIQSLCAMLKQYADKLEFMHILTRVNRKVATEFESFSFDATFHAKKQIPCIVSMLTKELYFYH
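Compound: 8.5 µM single point, 0.8% DMSO / Material: Autoprocessing-dead procaspase-3 D3A mutant enzyme / Timing: 1 h preincubation plus 2 h reaction at 25 °C / Medium: Zinc-free HEPES/NaCl buffer with 0.01% Triton X-100 at pH 7.4 / Technique: 405 nm absorbance of p-nitroaniline, reads at 0 and 120 min / Repeats: one well per compound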
proCasp7 act: counter-screen for procaspase-3 activators: activators of human procaspase-7. recombinant procaspase-7, Ac-DEVD-pNA absorbance 405 nm; D23A/D198A/D206A triple mutant, cannot self-cleave; scale: DMSO 0, 5 µM enzyme 100. P55210. 330,000 compounds, 0.093% hits. activation, % at 8.5 µM. AID 463210;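 active means percent activation above the screen-wide mean plus 3 SD, cut at about 25% in these data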
Target sequence (P55210 whole entry D23A/D198A/D206A): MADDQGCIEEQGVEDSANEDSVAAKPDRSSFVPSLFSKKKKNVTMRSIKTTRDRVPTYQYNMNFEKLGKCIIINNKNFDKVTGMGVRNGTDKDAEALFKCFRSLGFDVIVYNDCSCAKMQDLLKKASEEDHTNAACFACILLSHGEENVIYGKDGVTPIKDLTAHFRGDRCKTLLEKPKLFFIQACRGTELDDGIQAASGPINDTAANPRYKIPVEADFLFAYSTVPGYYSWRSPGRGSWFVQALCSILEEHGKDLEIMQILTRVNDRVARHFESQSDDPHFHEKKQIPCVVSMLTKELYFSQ
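Detection: p-Nitroaniline absorbance at 405 nm, read at 0 and 120 min; system: Uncleavable procaspase-7 mutant enzyme; evaluation: % activation from two-timepoint absorbance difference, scaled to controls; times: 1 h enzyme–compound preincubation and 2 h substrate reaction, both 25 °C; buffer or medium: Zinc-free HEPES pH 7.4 with 300 mM NaCl, 0.01% Triton X-100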
NR3A LBD binder: modulates the human NR3A ligand-binding domain; NR3A LBD differential scanning fluorimetry, Tm shift; 0% = protein alone, 100% = glycine-bound protein; Tm shift relative to glycine control, % at 25 µM; 340,000 compounds, 2.5% hits; AID 1259313;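 active means melting temperature shift of at least 10% of the positive control shift, at one fixed dose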
aDG glyco up: increases alpha dystroglycan glycosylation; 360,000 compounds, 0.22% hits; activation, % at 10 µM; Pro5-aDG cells, alpha-DG glycosylation AlphaScreen (IIH6); 0% Pro5, 100% B10-LARGE cell signal;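 active means activation of at least 8% versus controls, or a plate z-score of at least 8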;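 further: Pro5 are CHO cells carrying HIG-tagged alpha-DG that lacks glycosylation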
MPTP block: inhibitors of mitochondrial permeability transition pore | inhibition, % at 10 µM | isolated mouse mitochondria, Ca2+ swelling absorbance, 30 min | AID 602449 | 360,000 compounds, 1.4% hits;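 active means inhibition of 50% or more, scaled per plate between neutral and stimulator controls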;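 further: 0% = DMSO wells given calcium and 100% = 1 mM EGTA wells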
Active calls of the source: *; . = no result given. Sampled rows, rich in hits. Any-hit rate of the full collection: about 3.7%.

SMILES	proCasp3 act	proCasp7 act	NR3A LBD binder	aDG glyco up	MPTP block
O=C(O)c1ccc(COc2ccccc2Cl)cc1	6	-6	13*	0	-1
CC1(c2ccc3ccccc3c2)NC(=O)N(CC(=O)NCc2cccs2)C1=O (stereo unspecified)	12	-2	1	0	1
COC(=O)c1sccc1-c1ccc(C(=O)Nc2cccc(Cl)c2)o1	-14	-39	24*	0	32
Cc1ccc(N2C(=O)C(c3c(C)[nH]n(-c4ccccc4)c3=O)(C(F)(F)F)C3=C2CC(C)(C)CC3=O)cc1 (stereo unspecified)	3	-10	-5	0	1
Cc1nc2ccc(NC(=O)c3nn(C(C)C)c(=O)c4ccccc34)cc2s1	3	0	17*	0	1
COc1cnc(-c2ccccn2)nc1NC(C)C	-8	3	-2	7.1*	-6
O=c1c(Cl)c2oc3ccccc3nc-2c2ccccc12	-1	-3	9	6.1*	1
Cn1c(=O)oc2cc(S(=O)(=O)N3CCN(c4ccccc4F)CC3)ccc21	1	0	12*	1	0
N=C1/C(=C/c2ccc(-c3cccc(C(=O)O)c3)o2)C(=O)N=C2SC=C(c3ccccc3)N12	-16	-12	2	0	3
COc1ccc(NC(=O)c2cc(-c3cc(C)ccc3O)n[nH]2)cc1Cl	1	4	326*	0	24
CC(C)(O)C#Cc1cccc(-c2nc(C(=O)NCCCN3CCOCC3)cc3c2[C@H](CCO)N(S(=O)C(C)(C)C)C3)c1 (stereo partly specified)	.	.	.	0	0
CC1CCCN(CC(=O)Nc2ccc(S(=O)(=O)N3C(C)CCCC3C)cc2)C1 (stereo unspecified)	.	.	.	0	0
Cc1ccc(C(=O)Nc2ccc(C(=O)N/N=C/c3c[nH]c4ccccc34)cc2)cc1	16	6	31*	1	0
CCCCCc1ccc(-c2cn(CCc3c[nH]c4ccccc34)nn2)cc1	-1	-2	19*	0	3
Cc1ccc(S(=O)(=O)Nc2ccccc2CNc2ccccn2)cc1	-2	-1	-7	0	3
COC(=O)[C@@H](CC(C)C)NS(=O)(=O)N(Cc1ccccc1)[C@@H](CC(C)C)C(=O)OC	8	11	5	0	-2
Cc1cc(C)c2c(=O)n(CC(=O)NCCCN3CCN(c4ccccc4F)CC3)sc2n1	-27	-41	3	.	.
O=C(CN1CCN(c2ccccc2Cl)CC1)NC1CCCc2ccccc21 (stereo unspecified)	5	-1	4	0	4
C#CCNC(=O)C[C@@H]1C[C@@]2(C(=O)OCC)CCC=C2N(Cc2ccc(Cl)cc2Cl)C1=O	.	.	.	0	1
COc1ccccc1-c1cc2nc(-c3ccccc3)cc(N3CCN(C(=O)c4ccoc4)CC3)n2n1	.	.	.	0	2
FC(F)Oc1ccc(NC(=S)NCc2cccnc2)cc1	2	7	0	0	-5
Cc1nc(C)c(-c2csc(Nc3ccc(C(=O)O)c(O)c3)n2)s1	.	.	-1	0	-1
CCCC(=O)N1CCC1(C)C(=O)Nc1ccc(-n2cccc2)cc1 (stereo unspecified)	.	.	.	0	0
Cc1cccc(NC(=O)c2sc(NC(=O)COc3ccccc3)c(C#N)c2C)c1C	7	-7	9	0	22
CC(C)COc1ncnc2c1sc1nc3c(cc12)COC(C)(C)C3	3	-1	.	.	.
SMILES	proCasp3 act	proCasp7 act	NR3A LBD binder	aDG glyco up	MPTP block
Cn1c(SCC(=O)Nc2cccnc2Cl)nc2ccccc21	-1	13	2	0	0
CCOC(=O)/C(C#N)=C1/C=CN(c2ccccc2)C=N1	9	1	14*	0	3
CN(C)S(=O)(=O)c1cc(NC(=O)COC(=O)CC2Sc3ccccc3NC2=O)ccc1Cl (stereo unspecified)	2	0	-3	0	1
CC[C@H](C)[C@H](NC(=O)OCc1ccccc1)C(=O)OCC(=O)N1CCN(c2ccc(OC)cc2)CC1	.	.	7	0	1
COc1cccc(C2C3=C(N=c4s/c(=C\c5ccc(O)cc5)c(=O)n42)c2ccccc2CC3)c1OC (stereo unspecified)	1	9	-14	-1	0
[O-][n+]1c2ccccc2cc2ccccc21	-4	-5	46*	1	0
CCC(c1nnnn1-c1ccc2c(c1)OCCO2)N1CCN(c2ccc(F)cc2)CC1 (stereo unspecified)	.	.	.	1	0
COc1ccc(NS(=O)(=O)c2cc(NC(=O)c3nc4nc(C)cc(C)n4n3)ccc2C)cc1	3	8	12*	0	-1
CCOC(=O)Cn1c(=NC(=O)c2cc(-c3cccs3)nc3ccccc23)sc2cc(S(N)(=O)=O)ccc21	-4	-11	26*	0	-2
CCSc1n[nH]c2nc3c(c(=O)n12)C1(CCCC1)Cc1ccccc1-3	8	22	-4	0	-3
CCN(CC)c1ccc(S(=O)(=O)N2CCOCC2)cc1NC(=O)Nc1ccccc1	-7	4	-6	0	2
O=C(CN(CCc1ccccc1)S(=O)(=O)c1ccc(Cl)cc1)N/N=C/c1ccc2c(c1)OCO2	-2	3	13*	0	7
Cc1cccc(C)c1NC(=O)CN1N=NC2C(=O)N(c3cccc(Cl)c3)C(=O)C21 (stereo unspecified)	-1	-3	18*	0	2
O=C1C=CC(=Nc2cccc3c2C(=O)c2ccccc2-3)O1	.	.	-1	0	-2
CC1CCN(c2ccc(NC(=O)c3ccc(Br)o3)cc2)CC1	2	5	30*	0	-2
COC(=O)[C@H](CCSC)NC(=O)Cn1cnc(C(=O)Nc2ccc(C)c(C)c2)n1	2	10	13*	0	0
CCc1nc(Nc2cccc(O)c2)c2oc3ccccc3c2n1	.	.	21*	0	3
COc1ccc(CC(=O)OCC(=O)Nc2cc(Cl)ccc2C)cc1	-4	-9	-3	0	0
COc1cc(/C=C2\SC(=N)N(c3ccc(F)cc3)C2=O)ccc1O	-10	0	27*	0	0
CCN(CC)S(=O)(=O)c1cccc(C(=O)Nc2cc3oc4ccccc4c3cc2OC)c1	-3	9	22*	0	2
